# Screening results: PubChem, several laboratories
# mABHD4 FP: ABHD4 (mouse) inhibition, primary FP screen; Q8VD66; purified mABHD4, FP-Rh probe fluorescence polarization; inhibition, % at 8.92 µM; hit rate 0.54% among 370,000; AID 720543;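 active = inhibition exceeding the mean over every tested compound plus 3 SD, cut at about 30% in these data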;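 also: 0% = plate median of compound wells and 100% = S159A mutant with DMSO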
#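 Test system: mABHD4 protein; Read-out basis: % inhibition; Incubation: 45 min + 60 min at 25 °C; Repeats: single replicate; Technique: fluorescence polarization with parallel and perpendicular emission, 525/598 nm; Compound: 8.92 µM, single dose; Benchmarks: full inhibition S159A mutant plus DMSO, zero as sample-well median.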
# PRMT1 FP inh: blocks human protein arginine methyltransferase 1. Q99873. recombinant PRMT1, activity-based probe fluorescence polarization. inhibition, % at 2.79 µM. hit rate 1.3% among 370,000. AID 652257;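 active = inhibition above about 21% made by adding two undisclosed values, limit read from the data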
# SIAE inh: human SIAE inhibition, primary screen. hit rate 0.69% among 370,000. Q9HAT2. SIAE FP-Rh probe binding, fluorescence polarization. inhibition, % at 9.66 µM;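 active = inhibition above a cutoff: mean of compounds within the control limits plus 3 SD of those, cut at about 17% in these data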;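 also: 0% = plate median of compound wells and 100% = probe without SIAE protein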
# HTRA1 inhibitor: HTRA1 (human) protease inhibition | AID 504803 | inhibition, % at 5.96 µM | recombinant HTRA1, FP-rhodamine activity-based probe, fluorescence polarization | Q92743 | hit rate 0.5% among 340,000; in the data active = inhibition above about 36%;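 also: 0% = enzyme with DMSO and 100% = wells lacking enzyme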
# Target sequence (Q92743 whole entry, looked up): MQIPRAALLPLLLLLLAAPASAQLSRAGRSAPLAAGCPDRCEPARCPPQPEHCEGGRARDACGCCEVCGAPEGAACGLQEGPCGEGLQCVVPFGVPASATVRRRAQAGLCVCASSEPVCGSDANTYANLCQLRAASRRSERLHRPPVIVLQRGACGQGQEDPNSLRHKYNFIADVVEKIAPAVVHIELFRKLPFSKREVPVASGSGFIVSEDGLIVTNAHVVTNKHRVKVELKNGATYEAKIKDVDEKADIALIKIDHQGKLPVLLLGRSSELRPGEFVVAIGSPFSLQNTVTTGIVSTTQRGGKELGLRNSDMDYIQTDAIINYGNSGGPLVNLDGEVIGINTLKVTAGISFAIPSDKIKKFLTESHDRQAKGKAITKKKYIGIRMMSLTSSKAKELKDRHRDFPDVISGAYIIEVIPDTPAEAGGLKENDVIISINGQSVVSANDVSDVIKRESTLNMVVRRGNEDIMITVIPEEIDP
# JMJD2C inh: human JMJD2C demethylase inhibition. hit rate 0.069% among 330,000. inhibition, % at 2.35 µM. GST-JMJD2C(1-420) H3K9me3 demethylation, DELFIA europium. AID 2099;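 active = more than half of a compound's replicate wells show inhibition beyond 50%, single wells judged on their own value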;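 also: signal counts dimethyl H3K9 product captured on neutravidin plate; 0% = median of DMSO wells and 100% = 0.3 times that DMSO median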
# SIAE confirm: human SIAE inhibition, confirmation. SIAE FP-Rh activity-based probe, fluorescence polarization. shares compounds with SIAE inh. inhibition, % at 9.66 µM. hit rate 13% among 2,300;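 active = mean inhibition of the replicates above the hit cutoff set in the primary screen, cut at about 17% in these data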;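 also: 0% = SIAE with DMSO and probe and 100% = probe without SIAE; inhibitors lower polarization as more probe stays unbound to SIAE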
# * marks the source's active call; other numbers are inactive results; / = no result shown. Most compounds without a hit are left out; they make up all but 2.4% or so of the library.
SMILES,mABHD4 FP,PRMT1 FP inh,SIAE inh,HTRA1 inhibitor,JMJD2C inh,SIAE confirm
O=C(NC1CCCCN(Cc2cccc(Cl)c2)C1=O)c1ccc(COc2ccccc2)cc1 (stereo unspecified),-16,-1,-4,/,/,/
Cc1cc(N/N=C/c2ccc(O)c(C)c2O)nc(-c2ccccc2O)n1,-22,1,36*,19,4,2
CSCCC(NC(=O)COc1ccccc1)C(=O)N1CCN(c2ccccc2O)CC1 (stereo unspecified),2,-4,18*,-2,0,7
Cc1cccc(NC(=O)C2CCCN2S(=O)(=O)c2cccc3cccnc23)c1C (stereo unspecified),-3,-4,2,/,/,/
CN=c1scc(-c2ccccc2F)n1/N=C/c1ccc[nH]1,-1,7,-3,27,2,/
CC(C)(C)c1c(Cl)c(O)c(-c2ccccc2)c(=O)n1-c1ccccc1,-3,10,19*,/,0,0
COC(=O)[C@H](C(C)C)N1Cc2nnn(Cc3ccccc3)c2-c2cc(F)ccc2S1(=O)=O,1,0,-1,/,/,/
O=C1C=C(N2CCOCC2)c2ccccc2C1=O,24,4,-10,21,13,/
CCN(CC)c1ccc(/C=C/c2ccc3ccc(OC)cc3[n+]2CC)cc1,-233,0,-144,-87,0,/
COCc1cc(N2CCN(C(=O)OC(C)(C)C)C[C@@H]2C)ccc1N1C[C@@H](C)O[C@@H](C)C1,-6,0,6,/,/,/
CCOC(=O)CN(C(=O)CSc1nnc2c(n1)[nH]c1ccccc12)c1ccccc1,-10,1,23*,-3,21,-37
Cc1ccc(/C=C2/C(=O)N(c3ccccc3)C(=S)N2C)o1,-2,18,3,0,4,/
Cc1ccc(S(=O)(=O)N/N=C\c2cn(CC(N)=O)c3ccccc23)cc1C,9,-2,23*,4,-8,7
COc1ccc(C(=O)N(c2ccc(C)cc2)C2C=CS(=O)(=O)C2)cc1OC (stereo unspecified),-6,-4,20*,4,12,-5
CCN(CC)c1ccc(/C=N/NC(=O)c2cccc(S(=O)(=O)Nc3ccccc3OC)c2)c(O)c1,23,-2,35*,36*,6,8
CC(C)(C)n1nnnc1CN1C2CCC1CC(NC(=O)Nc1ccccc1)C2 (stereo unspecified),0,-3,6,-35,-28,/
CN(C)[C@H]1CCN(c2ccc3c(c2)O[C@H]2CCN(C2)S3(=O)=O)C1,-3,1,1,/,/,/
CC(=O)c1ccc2c(c1)C1C=CCC1C(c1ccc(S(=O)(=O)N3CCOCC3)cc1)N2 (stereo unspecified),13,6,18*,5,11,2
CN(c1ccc(OCC(=O)OCC(=O)Nc2ccccc2)cc1)S(=O)(=O)c1ccc(F)cc1,2,2,-5,-14,3,/
CCOCCCNc1nc(=S)[nH]c2cc(OC)c(OC)cc12,12,2,4,0,0,/
CCOc1ccc(CCNS(=O)(=O)c2cccc3nsnc23)cc1OCC,6,1,17*,6,-2,-1
COC(=O)c1cn(-c2ccc(F)cc2)c(=O)c2ccccc12,3,-2,18*,-2,9,6
Cc1cc(C)cc(N2C(=O)C3C4C=CC(C4)C3C2=O)c1 (stereo unspecified),2,-1,19*,-2,2,-1
COc1ccc(CN(C)C(=O)c2cc(-c3ccccc3)nc3ccc(C)cc23)c(OC)c1,-8,-2,-7,-75,/,/
COc1ncnc2sc(-c3ccccc3)cc12,-6,-1,5,-8,88,/
SMILES,mABHD4 FP,PRMT1 FP inh,SIAE inh,HTRA1 inhibitor,JMJD2C inh,SIAE confirm
CN(C)CCOC(=O)/C(=C/c1cn(C)c2ccccc12)NC(=O)c1ccccc1,-1,-4,18*,7,-8,3
Cc1cc(C)nc(SCC(=O)Nc2ccccc2[N+](=O)[O-])n1,-5,-5,5,5,-23,/
CCn1c2ccccc2c2cc(NC(=O)c3ccc(C)c([N+](=O)[O-])c3)ccc21,0,-1,21*,-2,-7,-4
O=C(Nc1ccc(Br)cc1)O[C@@H]1CC[C@@]23CCCN2C(=O)CCC[C@H]3C1,-2,-1,-2,/,/,/
CCCCNc1c(CCc2ccccc2)nc2nc(C)cc(C)n12,-3,1,4,/,/,/
Cc1[nH]n(-c2cccc3ccccc23)c(=O)c1/C=N/NC(=O)c1cccc([N+](=O)[O-])c1,20,-1,3,3,15,/
CC(C)CNC(=O)OCc1cn(Cc2ccccc2C(F)(F)F)nn1,-2,2,0,/,/,/
Cc1sc(NC(=S)Nc2ccc(F)cc2)c(C(N)=O)c1C,2,19,17*,-4,11,5
CC1(C)CC(=O)C=C(Nc2ccccc2O)C1,3,2,13,4,0,/
O=C(Cn1c(=O)oc2cc(S(=O)(=O)N3CCCCC3)ccc21)N1CCCCC1,1,2,17*,-2,0,5
COCCSc1nnc(NC(=O)c2ccc3c(c2)OCO3)s1,4,-1,18*,9,-9,-2
CCNC(=S)NN=C1c2ccccc2-c2ccccc21,-1,4,24*,-33,3,4
CC(Sc1ncn[nH]1)C(=O)NCc1ccccc1 (stereo unspecified),-4,4,1,2,/,/
CS(=O)(=O)N(Cc1ccc(C(=O)NCCSCc2ccco2)cc1)c1ccccc1,1,1,18*,-6,-2,-3
CC(C)NC(=O)Cn1c(SCC(=O)N2CCCc3ccccc32)nc2ccccc21,5,1,18*,-3,9,0
CCCCc1c(-c2ccccc2OC)ncn1Cc1cccc(OC)c1,2,5,20*,/,/,-4
Cn1c(=O)n(Cc2ccccc2)c(=O)c2c1nc1n2CCN1Cc1ccco1,-1,-2,19*,-1,15,4
Cc1cccc(NC(=O)CCc2ccc(N3C(N)=NC(N)=NC3(C)C)cc2)c1,2,-1,3,1,/,/
Cc1cccc(C)c1NC(=O)c1cc(S(=O)(=O)N2CCOCC2)cn1C,-5,-1,19*,0,-5,-1
NC(=S)Nc1ccc(F)cc1F,3,-3,22*,2,-5,2
CC(OC(=O)C1CCN(S(=O)(=O)c2ccc(Cl)cc2)CC1)C(=O)NC1CCCCC1C (stereo unspecified),2,-4,19*,-4,0,-2
